Measurements from different studies.
Each line is one published result; the experiments were not run side by side.
Target: BDNF/NT-3 growth factors receptor (NTRK2, Homo sapiens, UniProt Q16620)

For O=C(NCC1CCOCC1)c1n[nH]cc1NC(=O)c1c(F)cccc1F, the remaining binding was 100% (binding, competition with immobilised ligand; 1 µM).
O=C(c1ccc(Nc2nccc(-c3cc4ccccc4s3)n2)cc1)N1CCC(N2CCCC2)CC1 has a remaining binding of 59% (binding, competition with immobilised ligand; 1 µM).
O=C(Nc1cnc(Oc2ccc(F)cc2)nc1)N1CCc2ncccc2[C@@H]1c1ccc(F)cc1 gave a remaining binding of 100% (cell-free assay, competition with immobilised ligand; 1 µM).
For C[C@@H]1CCN(c2nccc(-c3cnn4ncccc34)n2)C1, the remaining binding was 72% (binding; 1 µM).
CCN1CCN(Cc2ccc(C(=O)Nc3ccc(C)c(Oc4ccc5c(c4)CC(=O)N5)c3)cc2C(F)(F)F)CC1 gave a remaining binding of 81% (binding, competition with immobilised ligand; 1 µM).
For CN(c1nccc(-c2cnn3ncccc23)n1)C1CC1, the remaining binding was 100% (binding; 1 µM).
With CCS(=O)(=O)c1cc2cc(C[C@@](O)(CC(C)(C)c3ccc(F)cc3C(N)=O)C(F)(F)F)[nH]c2cn1 the remaining binding was 84% (cell-free assay, competition with immobilised ligand; 1 µM).
O=C(NCCCN1CCOCC1)c1ccc(Nc2ncc(Cl)c(-c3ccc(Cl)s3)n2)cc1 gave a remaining binding of 15% (binding, competition with immobilised ligand; 1 µM).
The remaining binding of CC(C)CC(=O)N1CCc2nc(-c3ccc(Br)cc3)nc(N(C)Cc3ccccc3)c2C1 is reported as 100% (cell-free assay, competition with immobilised ligand; 0.1 µM).
For CN(C)c1ncc(F)c(-c2cnn3ncccc23)n1, the remaining binding was 64% (binding; 1 µM).
The remaining binding of COc1cnc(Nc2cccc(S(N)(=O)=O)c2)nc1N1CCN(c2ccccc2)C(=O)C1 is reported as 100% (binding, competition with immobilised ligand; 1 µM).
The remaining binding of N[C@@H]1CCN(c2nccc(-c3cnn4ncccc34)n2)C1 is reported as 100% (binding; 1 µM).
O=C(c1ccc(Nc2ncc(Cl)c(-c3ccc(Cl)s3)n2)cc1)N1CCC(N2CCCC2)CC1 has a remaining binding of 5.3% (binding, competition with immobilised ligand; 1 µM).
For C=CC(=O)N1CCC(C(=O)NCC(=O)N2CCN(c3nc(-c4cnc(N)nc4C(F)F)nc(N4CCOCC4)n3)CC2)CC1, the remaining binding was 89% (binding, competition with immobilised ligand; 1 µM).
With CN([C@@H]1CCc2c(CC(=O)O)c3cc(S(C)(=O)=O)ccc3n2C1)S(=O)(=O)c1ccc(F)cc1 the remaining binding was 100% (cell-free assay, competition with immobilised ligand; 1 µM).
For COc1ncc2cc3ccccc3nc2c1C#N, the remaining binding was 98% (cell-free assay, competition with immobilised ligand; 5 µM).
The remaining binding of CN(C)c1nccc(-c2cnc3ncccn23)n1 is reported as 65% (binding; 1 µM).
O=C(NC[C@@H]1[C@H]2CN(C(=O)OCc3cc(C(F)(F)F)cc(C(F)(F)F)c3)C[C@@H]12)c1ccc2[nH]nnc2c1 gave a remaining binding of 99% (cell-free assay, competition with immobilised ligand; 1 µM).
Nc1ncc2c(n1)-c1c([nH]c3ccc(C#CC4CC4)cc13)CCCC2 has a remaining binding of 77% (binding, competition with immobilised ligand; 1 µM).
For O=C(O)[C@@H]1[C@@H](Cn2nnc3ccccc3c2=O)CC[C@H]1C(=O)c1ccc(OCCC2CCOCC2)cc1, the remaining binding was 93% (cell-free assay, competition with immobilised ligand; 1 µM).
Cc1cnn2ncc(-c3ccnc(N(C)C)n3)c2c1 has a remaining binding of 84% (binding; 1 µM).
